Assays:
α4β1 integrin [1] = target: T1, α4β1 integrin (Homo sapiens, UniProt P05556+P13612); experiment: in vitro binding studies of radioiodinated 8; conditions: 125I-labelled
[2] = tested on: Raji cells (human B-cell lymphoma) xenograft tumors; experiment: animal biodistribution study for 7 in Raji xenograft mice; assay type: in vivo, BALB/c nu/nu mice; conditions: i.v.
Summary of the method: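 Eleven female BALB/c nu/nu mice, 5–6 weeks old, were xenografted s.c. in the abdomen with 5 × 10⁶ Raji cells. Tumors were measured after three weeks. The ¹²⁵I-labeled test compound (4–6 μCi; 5 μg, 6 nmol) in normal saline was given i.v. via the tail vein. Mice were killed at 4, 24 and 48 h. Tissues were weighed and γ-counted (%ID/g). Mice were grouped afterwards by slow or fast blood clearance.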

α4β1 integrin [3] = target: T1, α4β1 integrin; experiment: cell adhesion competitive inhibition assay; assay type: cell-based
Summary of the method: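 Wells were coated with neutravidin, then loaded with biotinylated CS-1 to immobilize the ligand, and blocked with BSA. Molt-4 cells (human T-cell leukemia, α4β1-bearing) were incubated in the wells with test compound. Wells were washed, formalin-fixed and crystal violet-stained, and absorbance was read at 570 nm. Percent inhibition came from concentration-dependent curves.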

T1 sequence (P13612 34-1032): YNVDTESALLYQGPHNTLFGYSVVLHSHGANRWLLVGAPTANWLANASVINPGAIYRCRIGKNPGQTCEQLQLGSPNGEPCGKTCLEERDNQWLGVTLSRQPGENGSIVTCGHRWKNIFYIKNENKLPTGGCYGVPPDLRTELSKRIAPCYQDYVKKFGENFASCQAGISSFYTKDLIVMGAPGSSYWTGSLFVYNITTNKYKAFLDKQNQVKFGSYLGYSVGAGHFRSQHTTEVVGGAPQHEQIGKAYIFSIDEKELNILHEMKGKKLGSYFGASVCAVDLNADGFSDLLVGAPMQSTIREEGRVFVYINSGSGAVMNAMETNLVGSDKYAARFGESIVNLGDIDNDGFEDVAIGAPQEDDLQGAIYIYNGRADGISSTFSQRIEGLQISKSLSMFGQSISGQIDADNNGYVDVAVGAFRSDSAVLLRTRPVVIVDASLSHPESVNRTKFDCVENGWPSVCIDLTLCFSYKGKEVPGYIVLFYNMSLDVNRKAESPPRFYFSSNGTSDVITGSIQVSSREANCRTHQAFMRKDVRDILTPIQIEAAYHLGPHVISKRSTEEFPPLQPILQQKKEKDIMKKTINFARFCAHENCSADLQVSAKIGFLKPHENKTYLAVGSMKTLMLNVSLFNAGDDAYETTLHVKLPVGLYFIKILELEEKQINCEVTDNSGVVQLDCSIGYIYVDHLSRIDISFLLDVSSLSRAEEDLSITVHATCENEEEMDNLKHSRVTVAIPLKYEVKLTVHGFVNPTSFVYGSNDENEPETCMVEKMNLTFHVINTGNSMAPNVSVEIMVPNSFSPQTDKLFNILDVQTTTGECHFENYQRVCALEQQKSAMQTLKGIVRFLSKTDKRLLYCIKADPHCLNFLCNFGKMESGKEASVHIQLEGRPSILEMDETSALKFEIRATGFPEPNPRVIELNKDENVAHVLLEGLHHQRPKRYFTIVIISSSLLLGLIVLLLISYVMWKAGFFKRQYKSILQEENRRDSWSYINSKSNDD
T1 sequence (P05556 21-798): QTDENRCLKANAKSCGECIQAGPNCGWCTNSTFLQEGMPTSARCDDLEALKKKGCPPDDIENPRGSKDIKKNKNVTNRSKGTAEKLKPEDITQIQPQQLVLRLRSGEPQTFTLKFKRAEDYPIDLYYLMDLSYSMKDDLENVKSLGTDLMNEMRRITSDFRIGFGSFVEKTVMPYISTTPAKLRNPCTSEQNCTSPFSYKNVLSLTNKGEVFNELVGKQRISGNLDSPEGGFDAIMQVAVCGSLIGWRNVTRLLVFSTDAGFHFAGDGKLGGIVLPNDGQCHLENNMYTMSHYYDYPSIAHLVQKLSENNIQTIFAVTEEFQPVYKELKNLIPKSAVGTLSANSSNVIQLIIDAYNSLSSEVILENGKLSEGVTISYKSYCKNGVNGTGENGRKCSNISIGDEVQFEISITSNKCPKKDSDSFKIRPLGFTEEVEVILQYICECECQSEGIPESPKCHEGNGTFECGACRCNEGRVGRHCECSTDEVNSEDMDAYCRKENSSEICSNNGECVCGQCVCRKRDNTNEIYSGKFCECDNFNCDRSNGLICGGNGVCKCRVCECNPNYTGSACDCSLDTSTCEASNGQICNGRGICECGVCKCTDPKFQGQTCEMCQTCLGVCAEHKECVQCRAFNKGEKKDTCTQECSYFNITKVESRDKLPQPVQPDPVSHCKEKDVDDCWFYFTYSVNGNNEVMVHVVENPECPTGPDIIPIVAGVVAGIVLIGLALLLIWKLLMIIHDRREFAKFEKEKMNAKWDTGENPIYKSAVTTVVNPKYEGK

In the case of `NC(=O)[C@H](Cc1ccc(O)c([125I])c1)C(=O)NC(=O)C1(NC(=O)[C@H](CCC(=O)O)NC(=O)[C@H](CCCCNC(=O)/C=C/c2cccnc2)NC(=O)c2ccc(Nc3nc4cc(Br)ccc4[nH]3)cc2)CCCCC1` [compound 8, [^125I]-(S)-6-[1-{(S)-3-Amino-2-(4-hydroxy-3-iodobenzyl)-3-oxopropanoyl-carbamoyl}cyclohexylamino]-5-[(S)-2-{4-(5-bromo-1H-benzo[d]imidazol-2-ylamino)benzamido]-6-[(E)-3-(pyridin-3-yl)-acrylamido}hexanamido]-6-oxohexanoic Acid], the in vitro binding (α4β1 integrin [1]) is reported as less than 4%.
With `NC(=O)C1(NC(=O)[C@H](CCC(=O)O)NC(=O)[C@H](CCCCNC(=O)/C=C/c2cccnc2)NC(=O)c2ccc(Nc3nc4cc([125I])ccc4[nH]3)cc2)CCCCC1` [compound 7, [^125I]-(S)-6-(1-Carbamoylcyclohexylamino)-5-[(S)-2-{4-(5-iodo-1H-benzo[d]imidazol-2-ylamino)-benzamido]-6-[(E)-3-(pyridin-3-yl)acrylamido}hexanamido]-6-oxo-hexanoic Acid] the “major dose accumulated in liver, spleen and marrow” value ([2]; fast blood clearance mice (3 at 24 h, 2 at 48 h)) was 25 % ID/g, the tumor uptake ([2]; fast blood clearance mice) was “less than 1.5 % ID/g” and the “still circulating in the blood” value ([2]; slow blood clearance mice (2 at 24 h, 1 at 48 h)) was “approximately 15%”. The “liver, spleen and marrow uptakes” value ([2]; slow blood clearance mice, 48 h) was “less than 8 % ID/g”, the tumor uptake ([2]; slow blood clearance mice) was “greater than 6 % ID/g” and the “reduced in vitro affinity for α4β1 integrin compared to the bromo analogue 5” value (α4β1 integrin [3]; compared with 5) was “nearly ten-fold”.
“(S)-6-(1-Carbamoylcyclohexylamino)-5-[(S)-2-{4-(5-iodo-1H-benzo[d]imidazol-2-ylamino)benz-amido]-6-[(E)-3-(pyridin-3-yl)acrylamido}hexanamido]-6-oxohexanoic Acid [compound 6]” was tested, and the “fold less potent than the fluoro (3), chloro (4), and bromo (5) analogues” value (α4β1 integrin [3]; compared with 3, 4, 5) was “approximately 10 fold” and the “fold more potent than the unsubstituted (15a) and methyl analogues (15b)” value (α4β1 integrin [3]; compared with 15a, 15b) was 100 fold.
With `NC(=O)C1(NC(=O)[C@H](CCCC(=O)O)NC(=O)[C@H](CCCCNC(=O)/C=C/c2cccnc2)NC(=O)c2ccc(Nc3nc4cc(Br)ccc4[nH]3)cc2)CCCCC1` [compound 5, (S)-5-[(S)-2-{4-(5-Bromo-1H-benzo[d]imidazol-2-ylamino}benzamido]-6-[(E)-3-(pyridin-3-yl)-acrylamido}hexanamido]-6-(1-carbamoylcyclohexylamino)-6-oxo-hexanoic Acid] the “fold less potent than previous leads” value (α4β1 integrin [3]; compared with previous leads) was 2 fold.
